# Test results reported in ChEMBL document CHEMBL4184236, “Design, synthesis and biological evaluation of matrine derivatives as potential anticancer agents” (Bioorg Med Chem Lett, 2018).
# Experiments:
# SMMC-7721 [1] = test: Anticancer activity against human SMMC7721 cells assessed as reduction in cell viability incubated for 48 hrs MTT assay; assay type: functional, cell-based; settings: SMMC-7721, 48 h
# Procedure, shortened: (§1)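 MTT assay on human hepatocarcinoma SMMC-7721, lung carcinoma A549 and nasopharyngeal carcinoma CNE2 cells, with matrine as comparator and cisplatin as positive control. IC50 is the concentration that lowers optical density of treated cells by 50% versus untreated cells, given as the mean ± SD of three experiments.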
# A549 = test: Anticancer activity against human A549 cells assessed as reduction in cell viability incubated for 48 hrs MTT assay; assay type: functional, cell-based; settings: A549, 48 h; procedure, shortened: as §1
# CNE-2 [2] = test: Anticancer activity against human CNE2 cells assessed as reduction in cell viability incubated for 48 hrs MTT assay; assay type: functional, cell-based; settings: CNE-2, 48 h; procedure, shortened: as §1
# CNE-2 [3] = test: Induction of apoptosis in human CNE2 cells assessed as viable cells level at 20 uM incubated for 24 hrs by Annexin V-FITC/PI dual staining based flow cytometry (reference value: 91.6%); assay type: functional
# Procedure, shortened: (§2)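 CNE2 and SMMC-7721 cells were treated for 24 h at 0, 5, 10 or 30 µM, or at 0, 10, 20 or 50 µM depending on compound. Cells were stained with Annexin V-FITC/propidium iodide and quantified by flow cytometry. Apoptotic cells were counted as AV+/PI− (lower right) plus AV+/PI+ (upper right) quadrants.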
# CNE-2 [4] = test: Induction of apoptosis in human CNE2 cells assessed as early apoptotic cells level at 20 uM incubated for 24 hrs by Annexin V-FITC/PI dual staining based flow cytometry (reference value: 3.56%); assay type: functional; procedure, shortened: as §2
# CNE-2 [5] = test: Induction of apoptosis in human CNE2 cells assessed as late apoptotic cells level at 20 uM incubated for 24 hrs by Annexin V-FITC/PI dual staining based flow cytometry (reference value: 1.37%); assay type: functional; procedure, shortened: as §2
# CNE-2 [6] = test: Induction of apoptosis in human CNE2 cells assessed as necrotic cells level at 20 uM incubated for 24 hrs by Annexin V-FITC/PI dual staining based flow cytometry (reference value: 3.43%); assay type: functional; procedure, shortened: as §2
# CNE-2 [7] = test: Induction of apoptosis in human CNE2 cells assessed as viable cells level at 50 uM incubated for 24 hrs by Annexin V-FITC/PI dual staining based flow cytometry (reference value: 91.6%); assay type: functional; procedure, shortened: as §2
# CNE-2 [8] = test: Induction of apoptosis in human CNE2 cells assessed as early apoptotic cells level at 50 uM incubated for 24 hrs by Annexin V-FITC/PI dual staining based flow cytometry (reference value: 3.56%); assay type: functional; procedure, shortened: as §2
# CNE-2 [9] = test: Induction of apoptosis in human CNE2 cells assessed as late apoptotic cells level at 50 uM incubated for 24 hrs by Annexin V-FITC/PI dual staining based flow cytometry (reference value: 1.37%); assay type: functional; procedure, shortened: as §2
# CNE-2 [10] = test: Induction of apoptosis in human CNE2 cells assessed as necrotic cells level at 50 uM incubated for 24 hrs by Annexin V-FITC/PI dual staining based flow cytometry (reference value: 3.43%); assay type: functional; procedure, shortened: as §2
# SMMC-7721 [11] = test: Induction of apoptosis in human SMMC7721 cells assessed as viable cells level at 10 uM incubated for 24 hrs by Annexin V-FITC/PI dual staining based flow cytometry (reference value: 96.2%); assay type: functional; procedure, shortened: as §2
# SMMC-7721 [12] = test: Induction of apoptosis in human SMMC7721 cells assessed as early apoptotic cells level at 10 uM incubated for 24 hrs by Annexin V-FITC/PI dual staining based flow cytometry (reference value: 1%); assay type: functional; procedure, shortened: as §2
# SMMC-7721 [13] = test: Induction of apoptosis in human SMMC7721 cells assessed as late apoptotic cells level at 10 uM incubated for 24 hrs by Annexin V-FITC/PI dual staining based flow cytometry (reference value: 1.6%); assay type: functional; procedure, shortened: as §2
# SMMC-7721 [14] = test: Induction of apoptosis in human SMMC7721 cells assessed as necrotic cells level at 10 uM incubated for 24 hrs by Annexin V-FITC/PI dual staining based flow cytometry (reference value: 1.18%); assay type: functional; procedure, shortened: as §2
# SMMC-7721 [15] = test: Induction of apoptosis in human SMMC7721 cells assessed as viable cells level at 20 uM incubated for 24 hrs by Annexin V-FITC/PI dual staining based flow cytometry (reference value: 96.2%); assay type: functional; procedure, shortened: as §2
# SMMC-7721 [16] = test: Induction of apoptosis in human SMMC7721 cells assessed as early apoptotic cells level at 20 uM incubated for 24 hrs by Annexin V-FITC/PI dual staining based flow cytometry (reference value: 1%); assay type: functional; procedure, shortened: as §2
# SMMC-7721 [17] = test: Induction of apoptosis in human SMMC7721 cells assessed as late apoptotic cells level at 20 uM incubated for 24 hrs by Annexin V-FITC/PI dual staining based flow cytometry (reference value: 1.6%); assay type: functional; procedure, shortened: as §2
# SMMC-7721 [18] = test: Induction of apoptosis in human SMMC7721 cells assessed as necrotic cells level at 20 uM incubated for 24 hrs by Annexin V-FITC/PI dual staining based flow cytometry (reference value: 1.18%); assay type: functional; procedure, shortened: as §2
# SMMC-7721 [19] = test: Induction of apoptosis in human SMMC7721 cells assessed as viable cells level at 50 uM incubated for 24 hrs by Annexin V-FITC/PI dual staining based flow cytometry (reference value: 96.2%); assay type: functional; procedure, shortened: as §2
# SMMC-7721 [20] = test: Induction of apoptosis in human SMMC7721 cells assessed as early apoptotic cells level at 50 uM incubated for 24 hrs by Annexin V-FITC/PI dual staining based flow cytometry (reference value: 1%); assay type: functional; procedure, shortened: as §2
# SMMC-7721 [21] = test: Induction of apoptosis in human SMMC7721 cells assessed as late apoptotic cells level at 50 uM incubated for 24 hrs by Annexin V-FITC/PI dual staining based flow cytometry (reference value: 1.6%); assay type: functional; procedure, shortened: as §2
# SMMC-7721 [22] = test: Induction of apoptosis in human SMMC7721 cells assessed as necrotic cells level at 50 uM incubated for 24 hrs by Annexin V-FITC/PI dual staining based flow cytometry (reference value: 1.18%); assay type: functional; procedure, shortened: as §2
# SMMC-7721 [23] = test: Induction of apoptosis in human SMMC7721 cells incubated for 24 hrs by Annexin V-FITC/PI dual staining based flow cytometry; assay type: functional, cell-based; procedure, shortened: as §2
# CNE-2 [24] = test: Induction of apoptosis in human CNE2 cells incubated for 24 hrs by Annexin V-FITC/PI dual staining based flow cytometry; assay type: functional, cell-based; procedure, shortened: as §2
smiles,measurement,setting,value
COc1ccc2c(c1)c(/C=C1\CC[C@@H]3[C@H]4CCCN5CCC[C@@H](CN3C1=O)[C@@H]45)cn2Cc1cccc(Cl)c1,IC50,SMMC-7721 [1],3.95 µM
same,IC50,A549,4.96 µM
same,IC50,CNE-2 [2],3.42 µM
same,Activity,CNE-2 [3],58.7%
same,Activity,CNE-2 [4],29.9%
same,Activity,CNE-2 [5],8.7%
same,Activity,CNE-2 [6],2.7%
same,Activity,CNE-2 [7],21.2%
same,Activity,CNE-2 [8],45.9%
same,Activity,CNE-2 [9],28.3%
same,Activity,CNE-2 [10],4.62%
same,Activity,SMMC-7721 [11],60.3%
same,Activity,SMMC-7721 [12],35.6%
same,Activity,SMMC-7721 [13],3.4%
same,Activity,SMMC-7721 [14],0.69%
same,Activity,SMMC-7721 [15],38.6%
same,Activity,SMMC-7721 [16],40.6%
same,Activity,SMMC-7721 [17],18.2%
same,Activity,SMMC-7721 [18],2.53%
same,Activity,SMMC-7721 [19],2.15%
same,Activity,SMMC-7721 [20],15.5%
same,Activity,SMMC-7721 [21],79.5%
same,Activity,SMMC-7721 [22],2.91%
same,Activity,SMMC-7721 [23],Dose-dependent effect
same,Activity,CNE-2 [24],Dose-dependent effect
